From paper PMC12423902 (ACS Omega, 2025)
Where two headings read alike, the source gives them in different places. One block for each compound: values may come before it.

Key:
FASN [1] = molecular target: T1, FASN (Gallus gallus, UniProt P12276); conditions: read-out: IC50, FASN inhibition; literature value; ref number not given; cited from earlier work
FASN [2] = molecular target: T1, FASN; test: FASN overall reaction inhibition; format: biochemical, chicken
Method in brief: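 Overall reaction of purified chicken liver FASN at 37 °C, read as initial rate of NADPH absorbance loss at 340 nm. The test compound was added before the last substrate, which started the reaction; DMSO was below 0.5% (v/v). Relative activity was Ai/A0 × 100%. IC50 came from a plot of relative activity versus concentration. Single-point data at 10.0 μM are mean ± SD, n = 3 independent experiments.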

[3] = system: intracellular TG content in breast cancer cells (MDA-MB-231, MCF-7); test: triglyceride; format: cell-based, human; conditions: 24 h, p < 0.001
FASN KR domain = FASN KR domain (Gallus gallus, UniProt P12276); test: time-dependent inhibition of the KR domain; format: biochemical, chicken
FASN [4] = molecular target: T1, FASN; test: time-dependent; format: biochemical, chicken
Method in brief: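 FASN was incubated at 25 °C with various test compound concentrations. Aliquots taken at set intervals were assayed for residual overall activity. kobs came from ln(At/A0) = −kobs·t. For substrate protection, Ac-CoA, Mal-CoA or NADPH (10 μM each) was present during inactivation, compared with no substrate. In a separate series, FASN (0.60 μM) was preincubated with 6.6 μM test compound plus rising Ac-CoA, and 1/kobs was plotted against Ac-CoA.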

[5] = molecular target: FASN KR domain (β-ketoacyl reduction) (Gallus gallus, UniProt P12276); test: β-ketoacyl reduction partial reaction of FASN; format: biochemical, chicken; conditions: 10.0 μM phloretin
Method in brief: (§1)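 Chicken liver FASN was purified by two-step ammonium sulfate precipitation, DEAE-cellulose and Blue-Sepharose chromatography, and stored at −70 °C. Partial reactions (β-ketoacyl reduction, enoyl reduction, AcAc-CoA reduction) were run at 37 °C after 10 min equilibration. The test compound was at 10.0 μM, with DMSO below 0.5% (v/v). Initial velocity came from the NADPH decrease at 340 nm. Relative activity was Ai/A0 × 100%, given as mean ± SD of three independent experiments.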

[6] = ref number not given, cited from earlier work
MCF-7 = test: cell viability assay; format: cell-based; conditions: Homo sapiens, MCF7, 24 h, read-out: IC50, cell viability
Method in brief: (§2)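 Cells were grown in DMEM with 10% FBS at 37 °C and 5% CO2. They were seeded at 1 × 10^6 cells/mL and allowed to attach overnight before treatment. Medium was then replaced with drug-free medium containing CCK-8 reagent, incubated 1 h at 37 °C, and read at 450 nm. Six replicates were run on three separate occasions.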

MDA-MB-231 = test: cell viability assay; format: cell-based; conditions: Homo sapiens, MDA-MB-231, 24 h, read-out: IC50, cell viability
Method in brief: as §2

[7] = molecular target: FASN ER domain (enoyl reduction) (Gallus gallus, UniProt P12276); test: enoyl reduction partial reaction of FASN; format: biochemical, chicken; conditions: 10.0 μM phloretin
Method in brief: as §1

[8] = molecular target: FASN (MAT, KR, DH, ER domains and ACP; AcAc-CoA reaction) (Gallus gallus, UniProt P12276); test: AcAc-CoA reduction reaction of FASN; format: biochemical, chicken; conditions: 10.0 μM phloretin
Method in brief: as §1

[9] = system: FASN expression in MDA-MB-231 and MCF-7 cells; test: Western blot analysis of FASN expression in breast cancer cells; format: cell-based, human; conditions: 60–90 μM, 24 h, both cell lines
Method in brief: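 Cells in DMEM/10% FBS were treated 24 h with test compound, washed with PBS, lysed in RIPA and sonicated. Protein was measured by BCA, and 20 μg per lane was run on 8% SDS-PAGE and transferred to PVDF. Membranes were blocked in 5% milk, probed overnight at 4 °C with rabbit monoclonal anti-FASN and anti-β-actin, then an HRP anti-rabbit secondary. Detection was by ECL, with densitometry normalized to β-actin; mean ± SD, n = 3.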

[10] = molecular target: intracellular FASN in breast cancer cells (MDA-MB-231, MCF-7) (Homo sapiens, UniProt P49327); test: intracellular FASN activity assay; format: cell-based
Method in brief: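 After 24 h exposure, cells were trypsinized, washed three times and resuspended in cold PBS. They were sonicated at 4 °C and spun at 12,000 g for 15 min at 4 °C. Supernatant was assayed in 25 mM K-phosphate (pH 7.0) with 0.25 mM EDTA, 0.25 mM DTT, 30 μM Ac-CoA and 350 μM NADPH. Background A340 was read for 60 s, then Mal-CoA was added and FAS-dependent NADPH oxidation read for 60 s more. Mean ± SD, n = 3; ANOVA with Tukey.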

FASN [11] = molecular target: T1, FASN; test: enzyme kinetics study; format: biochemical, chicken; conditions: for Ki: Inhibition constant K is
Method in brief: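 Purified chicken FASN, overall reaction at 340 nm (NADPH). One substrate was varied with the others fixed. Ac-CoA varied with Mal-CoA 10 μM and NADPH 35 μM, test compound 0–5.86 μM. Mal-CoA varied with Ac-CoA 3 μM and NADPH 35 μM, test compound 0–6.88 μM. NADPH varied with Ac-CoA 3 μM and Mal-CoA 10 μM, test compound 0–9.12 μM. Lineweaver–Burk plots; Kis/Kii from secondary plots; points are means of 2–5 experiments.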

T1 sequence (P12276 2-2512 limits assumed): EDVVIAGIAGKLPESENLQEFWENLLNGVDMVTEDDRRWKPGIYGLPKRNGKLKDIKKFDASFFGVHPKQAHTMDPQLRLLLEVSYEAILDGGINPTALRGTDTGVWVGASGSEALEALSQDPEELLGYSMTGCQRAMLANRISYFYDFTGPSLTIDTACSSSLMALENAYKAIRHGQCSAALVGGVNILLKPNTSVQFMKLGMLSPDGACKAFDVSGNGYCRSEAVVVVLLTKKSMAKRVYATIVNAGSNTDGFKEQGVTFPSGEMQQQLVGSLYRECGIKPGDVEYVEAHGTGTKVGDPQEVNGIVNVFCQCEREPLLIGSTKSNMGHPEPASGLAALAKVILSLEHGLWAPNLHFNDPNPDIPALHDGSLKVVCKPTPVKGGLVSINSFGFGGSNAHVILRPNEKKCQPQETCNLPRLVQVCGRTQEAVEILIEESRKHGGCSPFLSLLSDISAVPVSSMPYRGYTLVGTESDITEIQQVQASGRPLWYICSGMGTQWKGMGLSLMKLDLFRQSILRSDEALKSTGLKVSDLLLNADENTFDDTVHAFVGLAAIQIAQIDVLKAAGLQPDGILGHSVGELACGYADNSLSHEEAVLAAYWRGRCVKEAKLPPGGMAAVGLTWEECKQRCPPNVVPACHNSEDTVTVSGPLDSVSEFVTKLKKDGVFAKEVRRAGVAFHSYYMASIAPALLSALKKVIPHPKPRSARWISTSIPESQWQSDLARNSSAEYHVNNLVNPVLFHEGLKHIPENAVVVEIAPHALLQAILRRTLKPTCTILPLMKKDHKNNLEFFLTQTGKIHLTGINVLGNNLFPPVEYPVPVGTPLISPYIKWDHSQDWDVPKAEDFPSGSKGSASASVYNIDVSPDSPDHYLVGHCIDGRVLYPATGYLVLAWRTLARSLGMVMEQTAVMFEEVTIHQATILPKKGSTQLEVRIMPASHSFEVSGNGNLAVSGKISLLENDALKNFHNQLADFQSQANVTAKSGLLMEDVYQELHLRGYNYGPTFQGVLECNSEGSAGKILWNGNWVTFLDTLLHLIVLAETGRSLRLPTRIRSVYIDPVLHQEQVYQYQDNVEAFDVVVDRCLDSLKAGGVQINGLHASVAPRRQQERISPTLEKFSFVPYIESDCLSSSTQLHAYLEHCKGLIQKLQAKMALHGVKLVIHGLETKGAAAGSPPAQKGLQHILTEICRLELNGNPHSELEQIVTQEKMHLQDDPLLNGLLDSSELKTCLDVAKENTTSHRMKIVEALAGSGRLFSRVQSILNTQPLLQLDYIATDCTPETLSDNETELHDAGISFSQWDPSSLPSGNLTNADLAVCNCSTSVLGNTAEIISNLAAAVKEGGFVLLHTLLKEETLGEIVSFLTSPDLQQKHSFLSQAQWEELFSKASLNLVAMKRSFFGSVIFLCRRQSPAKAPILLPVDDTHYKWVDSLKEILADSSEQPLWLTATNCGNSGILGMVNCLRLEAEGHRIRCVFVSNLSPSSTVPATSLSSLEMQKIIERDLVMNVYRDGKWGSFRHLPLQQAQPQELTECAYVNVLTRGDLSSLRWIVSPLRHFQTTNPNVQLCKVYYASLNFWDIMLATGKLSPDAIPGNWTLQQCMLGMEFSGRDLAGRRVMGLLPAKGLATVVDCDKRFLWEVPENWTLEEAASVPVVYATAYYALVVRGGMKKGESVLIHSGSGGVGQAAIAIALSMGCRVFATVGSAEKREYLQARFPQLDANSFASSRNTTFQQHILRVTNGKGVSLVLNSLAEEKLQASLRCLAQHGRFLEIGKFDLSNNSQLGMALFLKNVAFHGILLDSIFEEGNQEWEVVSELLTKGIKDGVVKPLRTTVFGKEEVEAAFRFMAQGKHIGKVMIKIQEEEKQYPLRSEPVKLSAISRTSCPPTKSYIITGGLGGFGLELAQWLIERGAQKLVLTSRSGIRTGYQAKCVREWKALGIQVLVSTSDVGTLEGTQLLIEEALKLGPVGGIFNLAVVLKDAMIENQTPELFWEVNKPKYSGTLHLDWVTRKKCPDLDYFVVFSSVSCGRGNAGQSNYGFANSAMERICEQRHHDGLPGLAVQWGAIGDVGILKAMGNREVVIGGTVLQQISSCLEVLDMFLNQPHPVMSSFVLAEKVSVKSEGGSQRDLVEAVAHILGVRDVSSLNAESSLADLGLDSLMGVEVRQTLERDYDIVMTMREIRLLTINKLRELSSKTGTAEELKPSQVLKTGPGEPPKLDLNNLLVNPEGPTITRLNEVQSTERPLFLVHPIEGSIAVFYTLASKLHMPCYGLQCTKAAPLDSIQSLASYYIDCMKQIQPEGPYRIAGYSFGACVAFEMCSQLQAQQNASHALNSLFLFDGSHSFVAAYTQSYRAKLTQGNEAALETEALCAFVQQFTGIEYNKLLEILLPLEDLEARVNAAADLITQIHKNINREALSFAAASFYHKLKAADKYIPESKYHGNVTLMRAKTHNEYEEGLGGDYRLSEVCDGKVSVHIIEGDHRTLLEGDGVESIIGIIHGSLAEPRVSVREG
Sequence of intracellular FASN in breast cancer cells (MDA-MB-231, MCF-7) (P49327 whole entry): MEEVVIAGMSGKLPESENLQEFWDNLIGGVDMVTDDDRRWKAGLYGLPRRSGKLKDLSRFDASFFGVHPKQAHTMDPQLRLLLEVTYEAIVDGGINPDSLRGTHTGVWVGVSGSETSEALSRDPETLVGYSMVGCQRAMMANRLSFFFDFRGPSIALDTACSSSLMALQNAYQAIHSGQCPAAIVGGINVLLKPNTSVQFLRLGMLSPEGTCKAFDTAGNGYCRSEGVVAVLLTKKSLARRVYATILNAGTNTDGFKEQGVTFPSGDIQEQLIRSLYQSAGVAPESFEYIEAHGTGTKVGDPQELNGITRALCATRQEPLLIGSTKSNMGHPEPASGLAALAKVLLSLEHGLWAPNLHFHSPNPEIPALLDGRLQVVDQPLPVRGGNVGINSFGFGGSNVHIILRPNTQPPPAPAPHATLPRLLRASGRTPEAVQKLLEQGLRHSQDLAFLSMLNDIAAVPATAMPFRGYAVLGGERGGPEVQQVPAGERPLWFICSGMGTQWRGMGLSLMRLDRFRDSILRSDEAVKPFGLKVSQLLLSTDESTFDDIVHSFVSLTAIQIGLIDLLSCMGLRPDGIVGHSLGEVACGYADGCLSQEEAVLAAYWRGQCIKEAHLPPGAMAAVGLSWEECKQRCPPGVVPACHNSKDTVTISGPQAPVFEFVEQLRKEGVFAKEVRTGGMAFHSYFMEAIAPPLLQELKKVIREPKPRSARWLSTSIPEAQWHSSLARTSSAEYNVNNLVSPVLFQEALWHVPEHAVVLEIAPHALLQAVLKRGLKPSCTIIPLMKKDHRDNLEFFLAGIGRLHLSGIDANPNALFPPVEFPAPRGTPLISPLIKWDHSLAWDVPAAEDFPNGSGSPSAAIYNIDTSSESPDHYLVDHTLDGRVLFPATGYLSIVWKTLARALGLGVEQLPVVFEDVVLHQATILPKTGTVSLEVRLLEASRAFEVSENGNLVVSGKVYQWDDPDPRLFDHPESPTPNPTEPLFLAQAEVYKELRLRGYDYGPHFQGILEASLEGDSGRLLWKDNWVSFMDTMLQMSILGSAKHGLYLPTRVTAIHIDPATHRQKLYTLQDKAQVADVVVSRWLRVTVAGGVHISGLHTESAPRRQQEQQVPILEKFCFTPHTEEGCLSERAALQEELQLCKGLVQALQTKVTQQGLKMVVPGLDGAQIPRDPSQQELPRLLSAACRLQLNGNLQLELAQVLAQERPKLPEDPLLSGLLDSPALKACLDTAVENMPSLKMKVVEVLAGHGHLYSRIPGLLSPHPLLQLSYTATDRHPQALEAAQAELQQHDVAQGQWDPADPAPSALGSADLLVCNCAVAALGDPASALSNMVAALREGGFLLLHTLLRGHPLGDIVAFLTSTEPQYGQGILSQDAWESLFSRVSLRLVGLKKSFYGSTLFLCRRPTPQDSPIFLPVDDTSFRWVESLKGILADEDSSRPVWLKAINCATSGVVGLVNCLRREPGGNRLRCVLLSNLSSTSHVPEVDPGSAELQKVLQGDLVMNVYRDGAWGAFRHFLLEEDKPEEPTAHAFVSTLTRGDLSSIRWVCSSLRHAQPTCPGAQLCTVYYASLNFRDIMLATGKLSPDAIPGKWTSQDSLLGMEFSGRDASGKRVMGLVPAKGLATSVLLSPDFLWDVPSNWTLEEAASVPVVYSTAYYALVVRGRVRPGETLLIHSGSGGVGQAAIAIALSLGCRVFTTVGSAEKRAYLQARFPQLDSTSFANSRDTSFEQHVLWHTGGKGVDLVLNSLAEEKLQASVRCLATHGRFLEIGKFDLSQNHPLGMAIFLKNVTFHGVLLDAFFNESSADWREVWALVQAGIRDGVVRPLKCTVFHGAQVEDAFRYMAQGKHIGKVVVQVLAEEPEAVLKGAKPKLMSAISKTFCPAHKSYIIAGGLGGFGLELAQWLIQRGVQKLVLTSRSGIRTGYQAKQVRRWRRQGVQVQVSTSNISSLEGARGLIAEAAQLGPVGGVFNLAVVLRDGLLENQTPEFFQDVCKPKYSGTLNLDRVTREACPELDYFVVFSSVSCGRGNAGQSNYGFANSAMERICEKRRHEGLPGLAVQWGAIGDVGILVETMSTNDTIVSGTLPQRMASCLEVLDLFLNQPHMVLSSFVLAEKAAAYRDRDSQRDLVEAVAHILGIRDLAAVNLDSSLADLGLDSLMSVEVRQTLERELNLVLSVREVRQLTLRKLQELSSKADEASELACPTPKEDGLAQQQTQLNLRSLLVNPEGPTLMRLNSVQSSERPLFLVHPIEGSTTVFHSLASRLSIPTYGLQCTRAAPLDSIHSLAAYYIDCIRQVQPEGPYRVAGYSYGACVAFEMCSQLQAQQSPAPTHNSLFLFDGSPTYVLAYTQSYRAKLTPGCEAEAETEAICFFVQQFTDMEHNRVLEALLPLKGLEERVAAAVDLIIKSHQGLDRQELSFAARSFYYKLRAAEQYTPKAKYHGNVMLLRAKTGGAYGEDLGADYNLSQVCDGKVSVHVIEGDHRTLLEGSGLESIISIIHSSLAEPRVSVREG
Sequence of FASN KR domain (β-ketoacyl reduction) (P12276 2-2512 limits assumed): as the sequence (P12276 2-2512 limits assumed) above
Sequence of FASN KR domain (P12276 2-2512 limits assumed): as above
Sequence of FASN ER domain (enoyl reduction) (P12276 2-2512 limits assumed): as above

- IC50 (FASN [2]; read-out: IC50, FASN overall reaction activity, chicken liver FASN, 37 °C): 50.5 ± 0.75 µM
Structure (SMILES): O=C(O[C@@H]1Cc2c(O)cc(O)cc2O[C@@H]1c1cc(O)c(O)c(O)c1)c1cc(O)c(O)c(O)c1 [EGCG, epigallocatechin gallate, reference compound]
- IC50 (FASN [1]): 52 µM

Structure (SMILES): C/C=C/C/C=C/CCC(=O)[C@H]1O[C@H]1C(N)=O [cerulenin]
- IC50 (FASN [1]): 89 µM

- decrease of k obs by preincubation with Mal-CoA or NADPH (FASN [4]; Mal-CoA (10 μM) or NADPH (10 μM) vs no substrate): 5–10%
- k obs, FASN inactivation without any substrate (FASN [4]; control, same conditions without substrate): 0.070 min^–1
- k obs, overall reaction activity of FASN (FASN [4]; phloretin 2 mg/mL, incubated at 25 °C): 0.0264 min^–1
- k obs, FASN inactivation with Ac-CoA (FASN [4]; with Ac-CoA (10 μM)): 0.025 min^–1
- k obs, FASN inactivation with Mal-CoA (FASN [4]; with Mal-CoA (10 μM)): 0.067 min^–1
- k obs, FASN inactivation with NADPH (FASN [4]; with NADPH (10 μM)): 0.064 min^–1
- β-ketoacyl reduction activity suppressed [5]: 3.5%
- IC50 (MCF-7): 101 µM
- IC50 (MDA-MB-231): 81.4 µM
- enoyl reduction activity suppressed [7]: 4.8%
- AcAc-CoA reaction activity remained [8]: 91.2%
- IC50 (FASN [2]): 4.9 ± 0.66 µM
- inhibition at 10 µM (FASN [2]; read-out: inhibition of overall FASN activity): 81%
- lowest concentration with significant inhibition of intracellular FASN activity ([10]; p < 0.01, 24 h, breast cancer cells): 30 µM
- inhibition at 90 µM ([10]; read-out: maximal inhibition of intracellular FASN enzymatic activity): > 50%
- Ki (FASN [11]; substrate Ac-CoA): 3.46 µM
- Ki (FASN [11]; substrate Mal-CoA): 5.69 µM
- Inhibitory manner (FASN [11]; substrate Ac-CoA varied, Mal-CoA 10 μM, NADPH 35 μM): Competitive
- Inhibitory manner (FASN [11]; substrate Mal-CoA varied, Ac-CoA 3 μM, NADPH 35 μM): Mixed competitive and noncompetitive
- Inhibition constant K ii (FASN [11]; substrate Mal-CoA, enzyme–substrate complex): 9.41 µM
- Inhibition constant K ii (FASN [11]; substrate NADPH): 1.80 µM
- Inhibitory manner (FASN [11]; substrate NADPH varied, Ac-CoA 3 μM, Mal-CoA 10 μM): Uncompetitive
Structure (SMILES): O=C(CCc1ccc(O)cc1)c1c(O)cc(O)cc1O [phloretin, β-(4-hydroxyphenyl)-2,4,6-trihydroxypropiophenone]
- cellular TG levels [3]: marked concentration-dependent reduction
- time-dependent inhibition of KR domain (FASN KR domain): no time-dependent inhibition was observed
- time of Cmax postdose ([6]; Sprague–Dawley rats, single 100 mg/kg dose): 15 min
- Cmax ([6]; oral doses of 200 and 300 mg/kg): < 10 µM
- oral bioavailability ([6]; rats, oral and intravenous routes): 8.676%
- FASN protein content [9]: significantly decreased
